One series relates to Blood. Description: Inhibition of LPS-induced TNFalpha release in human whole blood after 24 hrs by ELISA. Type of series: functional, tissue-based.
Series [1] deals with T1, Mitogen-activated protein kinase 14 (Homo sapiens, UniProt Q16539).
In series [2] the test system is Liver microsomes. The experiment in a line: Metabolic stability in rat liver microsomes in absence of NADPH. Type of series: ADME, Microsome.
Series [3] concerns Liver microsomes. Description: Metabolic stability in human liver microsomes in absence of NADPH. Type of series: ADME, Microsome. (Liver microsomes are vesicles of endoplasmic reticulum, rich in cytochrome P450 enzymes.)
Series [4] is described as follows: Metabolic stability in human liver microsomes assessed as compound turnover at 5 uM after 30 mins in presence of NADPH. Format: ADME, Microsome. The following applies: read-out: Drug metabolism.
The test system of series [5] is Liver microsomes. Description: Metabolic stability in human liver microsomes assessed as compound turnover at 5 uM after 30 mins in absence of NADPH. Format: ADME, Microsome. As to conditions: 0.5 h.
The nature of series [6]: Metabolic stability in rat liver microsomes assessed as compound turnover at 5 uM after 30 mins in presence of NADPH. Type of series: ADME, Microsome. As to conditions: read-out: Drug metabolism. The gist of the method: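 5 µM test compound incubated with rat or human hepatic microsomes (1 mg/mL) plus NADPH for 30 min at 37 °C; result given as % turnover.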
The next series relates to CHO. The experiment in a line: Cytotoxicity against CHO cells. Type of series: cell-based. The following applies: Cricetulus griseus.
The target in series [7] is T1, Mitogen-activated protein kinase 14. The experiment in a line: Inhibition of human p38alpha using biotinylated ATF2 as substrate at 60 uM preincubated for 1 hr measured after 1 hr by FRET assay.

One may read the IC50 as the concentration needed to halve the response being measured. A high value points to lower potency. A word on the inhibition: it is the relative decrease from the control value, in per cent. Low readings indicate a response near the control, high ones a response far below the control.

T1 sequence (Q16539 whole entry): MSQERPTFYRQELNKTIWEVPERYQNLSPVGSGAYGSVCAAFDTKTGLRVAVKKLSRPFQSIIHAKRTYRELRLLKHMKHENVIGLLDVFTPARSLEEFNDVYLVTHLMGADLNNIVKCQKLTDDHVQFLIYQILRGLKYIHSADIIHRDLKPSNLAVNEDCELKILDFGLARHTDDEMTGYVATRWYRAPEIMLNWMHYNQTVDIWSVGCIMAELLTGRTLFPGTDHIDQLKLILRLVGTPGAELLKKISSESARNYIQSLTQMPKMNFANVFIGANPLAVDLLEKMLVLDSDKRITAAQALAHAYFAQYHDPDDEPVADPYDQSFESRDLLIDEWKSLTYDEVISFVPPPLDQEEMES

With `Cc1ccc2c(NC3CC3)noc2c1-c1ccc2c(c1)NC(=O)C2(C)C`, the IC50 with Blood worked out at 50 nM.

Turning to `O=C1Nc2cc(-c3cccc4c(NC5CC5)noc34)ccc2C12CCCC2`, the results for the IC50 (with Blood; in series [1]) were 1260 nM and 38 nM, respectively.

In the series on Blood, `Cc1ccc(-c2ncn[nH]2)cc1-c1ccc2c(c1)NC(=O)C21CCCC1` had a half-maximal inhibitory concentration (IC50) of 253 nM.

Molecule `Cc1nc(-c2ccc(C)c(-c3ccc4c(c3)NC(=O)C43CCCC3)c2)no1` registered an IC50 in series [1] of 583 nM. Moreover, the Stability entry in the series on Liver microsomes [2] and in the series on Liver microsomes [3] was “Stable” each time.

On to `Cc1ccc2c(NC3CC3)noc2c1-c1ccc2c(c1)NC(=O)C21CCCC1`, for which the IC50 with Blood amounted to 2 nM.

Turning to `Cc1nnc(-c2ccc(C)c(-c3ccc4c(c3)NC(=O)C43CCC(F)(F)CC3)c2)[nH]1`, the metabolised at 0.5 h, 5 µM in [4] is less than 5%; in series [6] it was 5%. Besides, the values for the IC50 in the series with Blood and in the series on CHO were 98 nM and 20000 nM, respectively. The Stability result with Liver microsomes [5] was “Stable”.

As for `Cc1noc(-c2ccc(C)c(-c3ccc4c(c3)NC(=O)C43CCCC3)c2)n1`, it took 741 nM to reach half-maximal inhibition in [1] (IC50). The Stability result in the series on Liver microsomes [2] and in the series on Liver microsomes [3] was “Stable” in each case.

For the molecule `Cc1ccc2c(N)noc2c1-c1ccc2c(c1)NC(=O)C2(C)C`, in the series with Blood, the IC50 amounted to 731 nM.

As for `Cc1nnc(-c2ccc(C)c(-c3ccc4c(c3)NC(=O)C43CCC3)c2)[nH]1`, in the series on Blood, half-maximal inhibition (IC50) required 624 nM.

Turning to `Cc1ccc2c(N)n[nH]c2c1-c1ccc2c(c1)NC(=O)C21CCOCC1`, the inhibition in series [7] was determined as 60%.

In the case of `Cc1cnc(-c2ccc(C)c(-c3ccc4c(c3)NC(=O)C43CCOCC3)c2)[nH]1`, in series [1], the half-inhibitory concentration (IC50) stood at 173 nM. Also, the Stability entry in the series on Liver microsomes [2] and in the series with Liver microsomes [3] was “Stable” in each case.

`Cc1ccc(-c2nnc(C3CC3)[nH]2)cc1-c1ccc2c(c1)NC(=O)C21CCCC1` came in with a half-maximal inhibitory concentration (IC50) in series [1] of 135 nM.

Source of the values: ChEMBL document CHEMBL1909512, “Indolin-2-one p38α inhibitors III: bioisosteric amide replacement” (Bioorg Med Chem Lett, 2011).
